# Measurements published in ChEMBL document CHEMBL1165947, “Synthesis and antitumor activity of 2,5-bis(3'-indolyl)-furans and 3,5-bis(3'-indolyl)-isoxazoles, nortopsentin analogues” (Bioorg Med Chem, 2010).
# Legend:
# Assay type in all cases: functional, cell-based
# LNCaP = experiment: Cytotoxicity against human LNCAP cells after 4 days by modified propidium iodide staining-based fluorescence assay; conditions: 96 h
# Outline: (§1)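 Cells cultured in RPMI 1640 with 10% fetal calf serum and 0.1 mg/mL gentamicin at 37 °C, 5% CO2. Cells from exponential cultures were trypsinized and plated at 4.000-20.000 cells/well by line. After 24 h recovery, compounds were added at five log-spaced concentrations (highest 100 μg/mL) for 4 days. Proliferation was read as DNA content with aqueous propidium iodide (7 μg/ml), fluorescence ex 530/em 620 nm. Points were run in triplicate.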
# NCI-H460 = experiment: Cytotoxicity against human H460 cells after 4 days by modified propidium iodide staining-based fluorescence assay; conditions: NCI-H460, 96 h; outline: as §1
# [1] = Cytotoxicity against human 1752L cells after 4 days by modified propidium iodide staining-based fluorescence assay; conditions: 96 h; outline: as §1
# OVCAR-3 = experiment: Cytotoxicity against human OVCAR-3 cells after 4 days by modified propidium iodide staining-based fluorescence assay; conditions: OVCAR-3, 96 h; outline: as §1
# T-24 = experiment: Cytotoxicity against human T24 cells after 4 days by modified propidium iodide staining-based fluorescence assay; conditions: T-24, 96 h; outline: as §1
# HT-29 = experiment: Cytotoxicity against human HT-29 cells after 4 days by modified propidium iodide staining-based fluorescence assay; conditions: HT-29, 96 h; outline: as §1
# SF-268 = experiment: Cytotoxicity against human SF268 cells after 4 days by modified propidium iodide staining-based fluorescence assay; conditions: SF-268, 96 h; outline: as §1
# [2] = Cytotoxicity against human 1657L cells after 4 days by modified propidium iodide staining-based fluorescence assay; conditions: 96 h; outline: as §1
# [3] = Cytotoxicity against human RXF 486L cells after 4 days by modified propidium iodide staining-based fluorescence assay; conditions: 96 h; outline: as §1
# A549 = experiment: Cytotoxicity against human A549 cells after 4 days by modified propidium iodide staining-based fluorescence assay; conditions: A549, 96 h; outline: as §1
# MCF7 = experiment: Cytotoxicity against human MCF7 cells after 4 days by modified propidium iodide staining-based fluorescence assay; conditions: MCF7, 96 h; outline: as §1
# [4] = Cytotoxicity against human UXF 1138L cells after 4 days by modified propidium iodide staining-based fluorescence assay; conditions: 96 h; outline: as §1
# [5] = Cytotoxicity against human MEXF 520L cells after 4 days by modified propidium iodide staining-based fluorescence assay; conditions: 96 h; outline: as §1
# [6] = Cytotoxicity against human 1781L cells after 4 days by modified propidium iodide staining-based fluorescence assay; conditions: 96 h; outline: as §1
# [7] = Cytotoxicity against human LXFL 1121L cells after 4 days by modified propidium iodide staining-based fluorescence assay; conditions: 96 h; outline: as §1
# [8] = Cytotoxicity against human MAXF 401NL cells after 4 days by modified propidium iodide staining-based fluorescence assay; conditions: 96 h; outline: as §1
# [9] = Cytotoxicity against human GXF251L cells after 4 days by modified propidium iodide staining-based fluorescence assay; conditions: GXF 251L, 96 h; outline: as §1
# [10] = Cytotoxicity against human LXFA 629L cells after 4 days by modified propidium iodide staining-based fluorescence assay; conditions: 96 h; outline: as §1
# DU-145 = experiment: Cytotoxicity against human DU145 cells after 4 days by modified propidium iodide staining-based fluorescence assay; conditions: DU-145, 96 h; outline: as §1
# HCT-116 = experiment: Cytotoxicity against human HCT116 cells after 4 days by modified propidium iodide staining-based fluorescence assay; conditions: HCT-116, 96 h; outline: as §1
# [11] = Cytotoxicity against human 899L cells after 4 days by modified propidium iodide staining-based fluorescence assay; conditions: 96 h; outline: as §1
# [12] = Cytotoxicity against human LXFA 289L cells after 4 days by modified propidium iodide staining-based fluorescence assay; conditions: 96 h; outline: as §1
# [13] = Cytotoxicity against human LXFA 526L cells after 4 days by modified propidium iodide staining-based fluorescence assay; conditions: 96 h; outline: as §1
# [14] = Cytotoxicity against human PC3M cells after 4 days by modified propidium iodide staining-based fluorescence assay; conditions: PC-3M, 96 h; outline: as §1
# [15] = Cytotoxicity against human MEXF 462NL cells after 4 days by modified propidium iodide staining-based fluorescence assay; conditions: 96 h; outline: as §1
# PANC-1 = experiment: Cytotoxicity against human PANC1 cells after 4 days by modified propidium iodide staining-based fluorescence assay; conditions: PANC-1, 96 h; outline: as §1
# [16] = Cytotoxicity against human MEXF 276L cells after 4 days by modified propidium iodide staining-based fluorescence assay; conditions: MEXF276L, 96 h; outline: as §1
# [17] = Cytotoxicity against human BXF 1218L cells after 4 days by modified propidium iodide staining-based fluorescence assay; conditions: 96 h; outline: as §1
# CWR22R = experiment: Cytotoxicity against human 22Rv1 cells after 4 days by modified propidium iodide staining-based fluorescence assay; conditions: 22Rv1, 96 h; outline: as §1
# P388 = experiment: Cytotoxicity against mouse P388 cells
compound,measurement,setting,value
Cn1cc(-c2cc(-c3cn(C)c4ccccc34)on2)c2ccccc21,IC50,LNCaP,11.5 µg/mL
same,IC50,NCI-H460,18.4 µg/mL
same,IC50,[1],24.2 µg/mL
same,IC50,OVCAR-3,11.1 µg/mL
same,IC50,T-24,40.6 µg/mL
same,IC50,HT-29,32.7 µg/mL
same,IC50,SF-268,24.6 µg/mL
same,IC50,[2],29.9 µg/mL
same,IC50,[3],29.3 µg/mL
same,IC50,A549,5.1 µg/mL
same,IC50,MCF7,21.5 µg/mL
same,IC50,[4],4.8 µg/mL
same,IC50,[5],24.1 µg/mL
same,IC50,[6],38.7 µg/mL
same,IC50,[7],21 µg/mL
same,IC50,[8],28.8 µg/mL
same,IC50,[9],7.2 µg/mL
same,IC50,[10],4.2 µg/mL
same,IC50,DU-145,18.3 µg/mL
same,IC50,HCT-116,29.5 µg/mL
same,IC50,[11],14.9 µg/mL
same,IC50,[12],18.7 µg/mL
same,IC50,[13],11.5 µg/mL
same,IC50,[14],28.1 µg/mL
same,IC50,[15],37.8 µg/mL
same,IC50,PANC-1,8.8 µg/mL
same,IC50,[16],13.3 µg/mL
same,IC50,[17],20 µg/mL
same,IC50,CWR22R,14.1 µg/mL
Cn1c(-c2cn(C)c3cc(Br)ccc23)cnc1-c1cn(C)c2cc(Br)ccc12 [N-METHYL NORTOPSENTIN A],IC50,P388,800 nM
